# From PubChem BioAssay
# This is a sample that favours compounds with a hit; in the whole collection about 1.9% have one here.
# CXCR6 block – CXCR6 receptor inhibitors, primary screen, cell-based, beta-arrestin, luminescence, CHO-K1 PathHunter, 1536-well. inhibition, % at 20 µM. hit rate 0.36% among 360,000. AID 602244, 2012; in the data active = inhibition above about 34%, passing the limit was not always enough;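 also: antagonist mode with CXCL16 agonist at 10 nM final; 0% = 10 nM CXCL16 with DMSO and 100% = unstimulated wells without agonist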
# EBI2 antag – EBI2 receptor antagonists, beta-arrestin recruitment, primary screen, cell-based, luminescence, 7a,25-OHC stimulation, uHTS | inhibition, % at 5 µM | G-protein coupled receptor 183 (Homo sapiens), P32249 | AID 651636, 2012 | hit rate 0.81% among 360,000 | 7a,25-OHC stimulated; in the data active = inhibition above about 38%;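 also: enzyme fragment complementation signal reports receptor beta-arrestin coupling in cells; 0% = agonist plus DMSO wells and 100% = wells without agonist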
# APJ ag – agonists of human apelin receptor APJ, primary screen, CHO-K1 cells, PathHunter beta-arrestin, luminescence | P35414 | 0% DMSO wells, 100% apelin | activation, % at 20 µM | hit rate 0.11% among 330,000 | AID 2520, 2010;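 active = activation more than six SD over the plate average, tested at 20 µM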;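 also: 0% = DMSO alone and 100% = apelin-13 at 10 nM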
# Target sequence (P35414 whole entry, looked up): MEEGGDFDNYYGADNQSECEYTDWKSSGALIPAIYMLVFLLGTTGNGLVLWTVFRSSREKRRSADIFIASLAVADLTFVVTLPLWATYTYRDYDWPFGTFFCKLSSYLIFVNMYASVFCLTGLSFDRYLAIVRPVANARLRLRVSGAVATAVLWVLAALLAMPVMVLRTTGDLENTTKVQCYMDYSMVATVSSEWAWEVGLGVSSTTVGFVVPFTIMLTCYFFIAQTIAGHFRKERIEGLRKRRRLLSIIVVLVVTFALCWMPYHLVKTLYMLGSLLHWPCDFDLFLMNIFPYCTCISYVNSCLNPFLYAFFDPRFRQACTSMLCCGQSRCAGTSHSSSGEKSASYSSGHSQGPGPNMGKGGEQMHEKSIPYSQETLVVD
#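 Assay system: CHO-K1 cells stably expressing ProLink-tagged human APJ and arrestin–beta-gal acceptor. Compound dosing: 20 µM single point, 1% DMSO. Times: 16-18 h seeding, 90 min dark compound exposure, 60 min detection. Detection: beta-gal luminescence. Evaluation: APJ–arrestin association signal. Controls: negative DMSO alone, positive Apelin-13 at 10 nM.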
# TAG inh – inhibitors of triacylglycerol accumulation, primary screen, cell-based, uHTS, fluorescence, H9c2; H9c2 cells, Nile Red lipid (TAG) fluorescence; cells loaded with 200 µM oleic acid; hit rate 0.66% among 230,000; inhibition, % at 12.5 µM; AID 651582, 2012;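 active = pattern-corrected inhibition of lipid staining of at least 50% with the nuclear-stain viability signal not falling by more than 50%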;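 also: 0% = DMSO wells and 100% = triacsin C control wells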
# CCR6 antag – CCR6 receptor antagonists, primary screen, cell-based, CHO-K1, luminescence, beta-arrestin, uHTS; C-C chemokine receptor type 6 (Homo sapiens), P51684; CHO-K1 CCR6 PathHunter beta-arrestin, CCL20-stimulated; inhibition, % at 20 µM; hit rate 0.49% among 340,000;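 active = compounds whose inhibition of the agonist-driven luminescence signal at 20 µM reaches about 50%, limit read from the data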;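 also: cells stimulated with CCL20 at 14 nM final; plate controls were DMSO with CCL20 for no effect and DMSO without agonist for full effect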
# APJ antagonist – antagonists of human apelin receptor APJ, primary screen, CHO-K1 cells, beta-arrestin complementation, luminescence; P35414; inhibition, % at 20 µM; hit rate 0.32% among 330,000;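 active = inhibition above about 40% at 20 µM, limit read from the data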;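 also: cells challenged with 10 nM apelin-13 agonist together with compound; plate controls were apelin-13 plus DMSO wells for no effect and DMSO wells lacking apelin-13 for full effect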
# TAG conf – triacylglycerol accumulation inhibitors, retest, confirmation, cell-based, single concentration, Nile Red fluorescence, H9c2; H9c2 lipid accumulation; cells loaded with 200 µM oleic acid; inhibition, % at 12.5 µM; hit rate 71% among 990; shares compounds with TAG inh; AID 651629, 2012;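 active = mean inhibition across replicates of 40% or more; inactive = mean inhibition below 40%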;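 also: plate controls were DMSO only wells for no effect and Triacsin C treated wells for full effect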
# * hit, by the source's call; . = not tested or not shown.
SMILES,CXCR6 block,EBI2 antag,APJ ag,TAG inh,CCR6 antag,APJ antagonist,TAG conf
N#CCCN(C(=O)COC(=O)C1CCN(S(=O)(=O)c2ccccc2C(F)(F)F)CC1)c1ccccc1,4,-2,.,-5,23,.,.
CCN(CC(=O)NCc1ccc(F)cc1)C(=O)COc1ccccc1[N+](=O)[O-],4,-5,-3,-8,2,17,.
COc1ccc(CNC(=O)c2sc(=O)n(Cc3ccccc3OC)c2C)cc1,4,1,.,11,.,.,.
CCc1nc2ccc(C(=O)NCc3ccc4c(c3)OCO4)cn2c1N(CCC(C)C)CCN(C)C,8,-5,.,73*,.,.,30
C/C(=N\Nc1nc2ccccc2[nH]1)c1cc2ccccc2o1,4,16,3,.,23,-3,.
CCC(=NCCc1c(C)[nH]c2ccc(OC(F)(F)F)cc12)C1=C(O)CC(c2ccccc2)CC1=O (centres undefined),16,39,-1,51*,14,-29,72*
O=C(CSc1nc(N2CCCCC2)nc(N2CCCCC2)n1)N1CCN(c2ccccc2)CC1,28,5,.,60*,26,.,27
Cc1ccc(NC(=O)c2nc[nH]c2C(=O)NCCCCNC(=O)c2[nH]cnc2C(=O)Nc2ccc(C)cc2)cc1,-15,-81,2,66*,-29,9,86*
COc1ccc(C(C)=O)cc1CSc1nc2ccccc2c(=O)n1-c1ccccc1,6,20,-3,.,4,10,.
COc1cccc(-c2nnc(SCC(=O)Nc3cc(C)ccc3OC)n2N)c1,-8,6,-4,53*,-4,-11,26
O=C(CN(CC1CCCO1)S(=O)(=O)c1ccc(S(=O)(=O)NC2CC2)cc1)Nc1ccccc1 (centres undefined),-3,-9,-3,51*,-17,-14,38
COc1ccccc1C(=O)O/N=C(\N)c1ccccc1Cl,-6,-14,3,-6,-9,-38,.
O=C(CCl)N(CCCNC(=O)C(F)(F)F)c1ccc([N+](=O)[O-])cc1,-2,3,-3,68*,6,-1,56*
COc1cccc(NC(=O)N2CCc3nc(Nc4ccc(C(C)C)cc4)ncc3C2)c1,-7,34,.,71*,.,.,83*
O=C(O)c1cccc2c1C(=O)c1ccccc1-2,-11,10,5,14,-8,-8,.
CC(C)N(C#N)c1nc(N2CCOCC2)nc(N2CCOCC2)n1,-2,0,1,51*,-11,-5,32
CCC(C)(C)C1CCC2(CC1)NC(=O)N(CC(=O)NCCOc1ccccc1)C2=O (centres undefined),1,7,4,10,-8,-9,.
O=C(COc1ccccc1-c1ccccc1)N/N=C/c1cccc2ccccc12,7,-3,9,63*,1,-12,36
Cc1ccc(OCC(=O)N2CCCCCCC2)cc1,-12,7,-4,.,-4,1,.
CC(C)n1c(CNC(=O)c2ccccc2F)nnc1SCC(=O)c1ccc(F)cc1,3,-1,.,5,5,.,.
CCOC(=O)c1ccc(N(CCC2CO2)S(=O)(=O)c2ccc(C)cc2)cc1 (centres undefined),4,-4,.,-3,13,.,.
O=c1[nH]c(=S)[nH]c2nccnc12,7,-8,.,-3,14,.,.
O[C@H]1CN(CC2CCCCC2)[C@@H](c2ccc(Cl)cc2)C[C@@H]1n1cc(-c2ccc(F)cc2)nn1,3,16,.,51*,.,.,64*
CCOc1c(Cl)cc(/C=C/C(=O)N(CC)CC(=O)NCc2cccs2)cc1OC,1,23,-1,59*,8,-59,43*
COc1cc2c(c(OC)c1OC)-c1ccc(OC)c(=O)cc1C(NC(=O)c1ccccc1)CC2 (centres undefined),-6,-18,.,55*,1,.,69*
SMILES,CXCR6 block,EBI2 antag,APJ ag,TAG inh,CCR6 antag,APJ antagonist,TAG conf
Cc1ccc(NC(=O)Cn2nnc(-c3ccccc3NC(=O)c3cccs3)n2)cc1,7,8,-3,57*,22,1,71*
COc1cccc(/C=N/NC(=O)c2ccc(OCc3cccc(Br)c3)cc2)c1,-2,24,3,18,-9,-8,.
C[C@H](CO)N1C[C@H](C)[C@@H](CN(C)Cc2ccncc2)Oc2c(cccc2N(C)C)C1=O,-7,-7,-2,.,7,2,.
COc1cc(C2C3=C(COC3=O)Oc3cc4c(cc32)OCO4)ccc1O (centres undefined),-6,-1,.,55*,1,.,71*
CCc1cccc2c(C(=O)CN3C(=O)N(C)C4(CCCCC4)C3=O)c[nH]c12,-3,11,-2,-13,12,-4,.
O=C1NN=C(c2ccc(Cl)cc2)CC1c1cccc(Br)c1 (centres undefined),-10,29,-2,29,15,-5,.
CC(=O)NC(C)c1cc(Cl)c2cccnc2c1O (centres undefined),-7,-2,-2,27,17,-9,.
COc1ccc(C(=O)COC(=O)CCN2C(=O)C3CC=CCC3C2=O)c(OC)c1 (centres undefined),1,-2,-3,-7,8,-4,.
CC(C)CC(N)c1csc(NC(=O)Nc2ccccc2-c2ccccc2)n1 (centres undefined),-15,-5,.,107,.,.,.
N#C/C(=C\c1ccc(OC(F)F)cc1)C(=O)N1CCCCC1,-2,8,2,83*,-4,0,2
Cc1cccc(NC(=O)COc2coc(CN3CCc4ccccc4C3)cc2=O)c1,-2,-19,3,1,12,14,.
COc1ccc(-c2nnc(SCc3nnc(-c4ccccc4)o3)n2-c2ccccc2)cc1,4,27,0,.,23,10,.
O=C(Nc1nc2nc(-c3ccccc3)cc(-c3ccccc3)n2n1)c1ccco1,11,-20,-4,64*,19,5,31
CCN1CCN(Cc2ccc(NC(=O)c3cc(NC(=O)C(=O)c4c[nH]c5ccccc45)cc(OC)c3)cc2C(F)(F)F)CC1,8,-6,15,104*,12,20,94*
COc1ccc(NC(=O)C(CC(C)C)NC(=O)C2CCCCC2)c(OC)c1 (centres undefined),3,-4,-2,16,9,6,.
